According to ChEMBL document CHEMBL3244414, “Structure-activity relationships among the O-acyl derivatives of leucomycin. Correlation of minimal inhibitory concentrations with binding to Escherichia coli ribosomes” (J Med Chem, 1977):
Converted amounts (≈) assume the structure as drawn.

Assays:
[1] = tested on: Bacillus spizizenii; test: Antimicrobial activity against Bacillus subtilis ATCC 6633 by agar dilution method; assay type: functional
In short: (§1)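 Read-out is the minimal inhibitory concentration, found by agar dilution against the named strain.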

[2] = tested on: Staphylococcus aureus; test: Antimicrobial activity against Staphylococcus aureus ATCC 6538P by agar dilution method; assay type: functional; in short: as §1
[3] = tested on: Klebsiella pneumoniae; test: Antimicrobial activity against Klebsiella pneumoniae ATCC 10031 by agar dilution method; assay type: functional; in short: as §1
[4] = target: Bacterial 70S ribosome (Bacteria) (UniProt P0A7V0+P60723+P0AG67+P0A7R5+P0A7R9+P0A7S3+P0A7S9+P0AG59+P0ADZ4+P0A7T3+P0AG63+P0A7T7+P0A7U3+P0A7U7+P68679+P0A7V3+P0A7V8+P0A7W1+P02358+P02359+P0A7W7+P0A7X3+P0A7J3+P0A7J7+P0AA10+P0ADY3+P02413+P0ADY7+P0AG44+P0C018+P0A7K6+P0A7L0+P0A7L3+P0AG48+P61175+P0ADZ0+P60624+P68919+P0A7L8+P0A7M2+P0A7M6+P60422+P0AG51+P0A7N1+P0A7M9+P0A7N4+P0A7N9+P0A7P5+P0A7Q1+Q2EEQ2+P0A7Q6+P60438+P62399+P0AG55+P0A7K2); test: (§2) Displacement of [14C]erythromycin from Escherichia coli ribosomes after 30 mins by scintillation spectrometer analysis
In short: (§3)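 NH4Cl-washed E. coli ribosomes with [14C]erythromycin A and varied competitor concentrations in 0.01 M Tris-HCl pH 7.2, 0.1 M KCl, 0.004 M MgCl2, 0.01 M NH4Cl. Incubated 30 min at 24 °C, stopped by dilution in cold Tris/KCl/MgCl2 buffer, membrane-filtered, washed three times, dried, scintillation counted. Reports the concentration giving 50% inhibition of binding.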

[5] = target: Bacterial 70S ribosome; test: as §2; in short: as §3
[6] = Bacillus spizizenii, ATCC 6633, read-out: MIC
[7] = Staphylococcus aureus, ATCC 6538P, read-out: MIC
[8] = Klebsiella pneumoniae, ATCC 10031, read-out: MIC

CO[C@H]1C(O)CC(=O)O[C@H](C)C/C=C/C=C/[C@H](OC(C)=O)[C@H](C)C[C@H](CC=O)[C@@H]1O[C@@H]1O[C@H](C)[C@@H](O[C@H]2C[C@@](C)(O)[C@@H](O)[C@H](C)O2)[C@H](N(C)C)[C@H]1O (single isomer, unassigned)
MIC [1, 6]: 3.1 µg/mL (≈ 4.17 µM) | MIC [2, 7]: 6.3 µg/mL (≈ 8.47 µM) | MIC [3, 8]: 100 µg/mL (≈ 134 µM) | pK50 [4]: 5.6 | IC50 [5]: 2800 nM

CCCC(=O)O[C@H]1[C@H](C)O[C@@H](O[C@H]2[C@H](N(C)C)[C@@H](OC(C)=O)[C@H](O[C@H]3[C@@H](CC=O)C[C@@H](C)[C@@H](OC(C)=O)/C=C/C=C/C[C@@H](C)OC(=O)C[C@@H](OC(C)=O)[C@@H]3OC)O[C@@H]2C)C[C@@]1(C)O
MIC [1, 6]: 1.6 µg/mL (≈ 1.78 µM) | MIC [2, 7]: 1.6 µg/mL (≈ 1.78 µM) | MIC [3, 8]: 100 µg/mL (≈ 111 µM) | pK50 [4]: 4.5 | IC50 [5]: 33100 nM

CO[C@@H]1[C@@H](O[C@@H]2O[C@H](C)[C@@H](O[C@H]3C[C@@](C)(O)[C@@H](OC(=O)CC(C)C)[C@H](C)O3)[C@H](N(C)C)[C@H]2O)[C@@H](CC=O)C[C@@H](C)[C@@H](OC(C)=O)/C=C/C=C/C[C@@H](C)OC(=O)C[C@H]1OC(C)=O
MIC [1, 6]: 1.6 µg/mL (≈ 1.84 µM) | MIC [2, 7]: 1.6 µg/mL (≈ 1.84 µM) | MIC [3, 8]: 50 µg/mL (≈ 57.5 µM) | pK50 [4]: 5.9 | IC50 [5]: 1300 nM

CO[C@@H]1[C@@H](O[C@@H]2O[C@H](C)[C@@H](O[C@H]3C[C@@](C)(O)[C@@H](OC(=O)CC(C)C)[C@H](C)O3)[C@H](N(C)C)[C@H]2O)[C@@H](CC=O)C[C@@H](C)[C@@H](OC(=O)C(C)C)/C=C/C=C/C[C@@H](C)OC(=O)C[C@H]1OC(C)=O
MIC [1, 6]: 0.8 µg/mL (≈ 0.891 µM) | MIC [2, 7]: 3.1 µg/mL (≈ 3.45 µM) | MIC [3, 8]: 100 µg/mL (≈ 111 µM) | pK50 [4]: 5.7 | IC50 [5]: 2000 nM

CCCC(=O)O[C@H]1[C@H](C)O[C@@H](O[C@H]2[C@H](N(C)C)[C@@H](OC(C)=O)[C@H](O[C@H]3[C@@H](CC=O)C[C@@H](C)[C@@H](O)/C=C/C=C/C[C@@H](C)OC(=O)C[C@@H](O)[C@@H]3OC)O[C@@H]2C)C[C@@]1(C)O
MIC [1, 6]: 0.8 µg/mL (≈ 0.983 µM) | MIC [2, 7]: 1.6 µg/mL (≈ 1.97 µM) | MIC [3, 8]: 12.5 µg/mL (≈ 15.4 µM) | pK50 [4]: 4.8 | IC50 [5]: 14800 nM

CO[C@@H]1[C@@H](O[C@@H]2O[C@H](C)[C@@H](O[C@H]3C[C@@](C)(O)[C@@H](OC(=O)CC(C)C)[C@H](C)O3)[C@H](N(C)C)[C@H]2OC(C)=O)[C@@H](CC=O)C[C@@H](C)[C@@H](O)/C=C/C=C/C[C@@H](C)OC(=O)C[C@H]1OC(C)=O
MIC [1, 6]: 0.8 µg/mL (≈ 0.919 µM) | MIC [2, 7]: 1.6 µg/mL (≈ 1.84 µM) | MIC [3, 8]: 25 µg/mL (≈ 28.7 µM) | pK50 [4]: 4.5 | IC50 [5]: 33900 nM

CO[C@@H]1[C@@H](O[C@@H]2O[C@H](C)[C@@H](O[C@H]3C[C@@](C)(O)[C@@H](OC(=O)CC(C)C)[C@H](C)O3)[C@H](N(C)C)[C@H]2O)[C@@H](CC=O)C[C@@H](C)[C@@H](OC(=O)CCC(=O)O)/C=C/C=C/C[C@@H](C)OC(=O)C[C@H]1OC(C)=O
MIC [1, 6]: 3.1 µg/mL (≈ 3.34 µM) | MIC [2, 7]: 3.1 µg/mL (≈ 3.34 µM) | MIC [3, 8]: 100 µg/mL (≈ 108 µM) | pK50 [4]: 5.5 | IC50 [5]: 3400 nM

CO[C@@H]1[C@@H](O[C@@H]2O[C@H](C)[C@@H](O[C@H]3C[C@@](C)(O)[C@@H](OC(=O)CC(C)C)[C@H](C)O3)[C@H](N(C)C)[C@H]2O)[C@@H](CC=O)C[C@@H](C)[C@@H](O)/C=C/C=C/C[C@@H](C)OC(=O)C[C@H]1O (stereo in doubt; 2) [KITASAMYCIN]
MIC [1]: 0.4 µg/mL (≈ 0.509 µM) | MIC [2]: 1.6 µg/mL (≈ 2.04 µM) | MIC [3]: 25 µg/mL (≈ 31.8 µM) | pK50 [4]: 6 | IC50 [5]: 1000 nM

CO[C@@H]1[C@@H](O[C@@H]2O[C@H](C)[C@@H](O[C@H]3C[C@@](C)(O)[C@@H](OC(C)=O)[C@H](C)O3)[C@H](N(C)C)[C@H]2O)[C@@H](CC=O)C[C@@H](C)[C@@H](O)/C=C/C=C/C[C@@H](C)OC(=O)C[C@H]1OC(C)=O
MIC [1, 6]: 6.3 µg/mL (≈ 8.02 µM) | MIC [2, 7]: 3.1 µg/mL (≈ 3.94 µM) | MIC [3, 8]: 100 µg/mL (≈ 127 µM) | pK50 [4]: 5.2 | IC50 [5]: 6700 nM

CCCC(=O)O[C@H]1[C@H](C)O[C@@H](O[C@H]2[C@H](N(C)C)[C@@H](O)[C@H](O[C@H]3[C@@H](CC=O)C[C@@H](C)[C@@H](OC(C)=O)/C=C/C=C/C[C@@H](C)OC(=O)C[C@@H](O)[C@@H]3OC)O[C@@H]2C)C[C@@]1(C)O
MIC [1, 6]: 0.4 µg/mL (≈ 0.491 µM) | MIC [2, 7]: 1.6 µg/mL (≈ 1.97 µM) | MIC [3, 8]: 25 µg/mL (≈ 30.7 µM) | pK50 [4]: 6.1 | IC50 [5]: 900 nM

CO[C@@H]1[C@@H](O[C@@H]2O[C@H](C)[C@@H](O[C@H]3C[C@@](C)(O)[C@@H](OC(C)=O)[C@H](C)O3)[C@H](N(C)C)[C@H]2O)[C@@H](CC=O)C[C@@H](C)[C@@H](OC(C)=O)/C=C/C=C/C[C@@H](C)OC(=O)C[C@H]1O
MIC [1, 6]: 3.1 µg/mL (≈ 3.94 µM) | MIC [2, 7]: 6.3 µg/mL (≈ 8.02 µM) | MIC [3, 8]: 50 µg/mL (≈ 63.6 µM) | pK50 [4]: 5.7 | IC50 [5]: 2100 nM
